Assay results: PubChem BioAssay
Calls of active or inactive are those of the source.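 How the source made its calls, unless noted: active means viability at or under a set limit in both replicates, limit being median viability minus 3 SD (cut at about 48% in these data, passing the limit was not always enough); inconclusive means at or under the limit in just one replicate; inactive means at or above the limit in both replicates.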

Key:
[1] = reducers of endogenous Her2 protein level, primary screen, SKBR3 breast tumor cells, AlphaScreen, ATP viability (AID 461;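 active means Her2 level under about 52% in both replicate screens, with viability over 70% of control, limit read from the data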;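 on Her2 level: lower value means less Her2 protein in the cells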;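 on viability: percent of carrier control wells set as 100% viability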); conditions: 18-24 h, measured here: SKBR3 viability, ATP luminescence, at 10 µM
[2] = molecular target: Receptor tyrosine-protein kinase erbB-2 (Homo sapiens) (UniProt P04626); experiment: as above; conditions: 18-24 h, at 10 µM, stronger effect = lower value
[3] = SK-BR-3 cell growth inhibitors, pilot screen, 24 h, human (AID 572;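 active means viability at or below 10% of carrier control in both of two separate runs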;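 further: compound exposure lasted between 18 and 24 h rather than exactly 24 h; 100% = carrier-treated control wells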); conditions: SK-BR-3 viability, CellTiter-Glo luminescence, at 10 µM, stronger effect = lower value
[4] = HUVEC growth inhibition – cell-based, human, primary screen (AID 575;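 active means viability at or below 30% in both replicate assays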;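 further: 100% = median of untreated cell wells with 0.1% DMSO on each plate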); conditions: HUVEC proliferation, CellTiter-Glo luminescence, 72 h; at 10 µM; stronger effect = lower value
In short: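 Timing: 72 h treatment at 37 °C; material: HUVEC primary cells; technique: CellTiter-Glo luminescence measuring cellular ATP; controls: vehicle and MePR control wells; measure: percent of median DMSO-control luminescence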

[5] = growth inhibitors of H69AR lung tumor, primary screen, human, duplicate replicates (AID 580); conditions: H69AR lung tumor cells viability, ATP luminescence, 72 h; at 10 µM; stronger effect = lower value;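 further: 100% = mean luminescence of untreated wells and 0% = no signal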
[6] = reversal of MRP1-mediated doxorubicin resistance, pilot screen, H69AR cells, doxorubicin co-treatment (AID 601;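 active means viability loss from added drug above about 55%, and viability with drug at most 40%, in both replicates, limit read from the data, passing the limit was not always enough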); conditions: CellTiter-Glo, 72 h, at 10 µM; for differential viability (reversal): stronger effect = higher value
[7] = 384-well plate pilot, post-Golgi transport modulator project, inhibition of yeast transport mutant growth (AID 636; in the data active means inhibition above about 31%); conditions: absorbance 615 nm, about 18 h, stronger effect = higher value
[8] = growth suppression of yeast trafficking mutant, preliminary HTS, modulators of trafficking downstream of Golgi apparatus project, 1536-format plate, OD 615 nm (AID 637; in the data active means inhibition above about 30%); conditions: yeast transport mutant growth, absorbance 615 nm, 18 h; stronger effect = higher value
[9] = H69AR cells + 2 uM doxorubicin, measured here: viability with 2 uM doxorubicin, stronger effect = lower value
[10] = H69AR cells, compound alone cytotoxicity

Chain of Receptor tyrosine-protein kinase erbB-2 (Homo sapiens) (P04626 whole entry, looked up): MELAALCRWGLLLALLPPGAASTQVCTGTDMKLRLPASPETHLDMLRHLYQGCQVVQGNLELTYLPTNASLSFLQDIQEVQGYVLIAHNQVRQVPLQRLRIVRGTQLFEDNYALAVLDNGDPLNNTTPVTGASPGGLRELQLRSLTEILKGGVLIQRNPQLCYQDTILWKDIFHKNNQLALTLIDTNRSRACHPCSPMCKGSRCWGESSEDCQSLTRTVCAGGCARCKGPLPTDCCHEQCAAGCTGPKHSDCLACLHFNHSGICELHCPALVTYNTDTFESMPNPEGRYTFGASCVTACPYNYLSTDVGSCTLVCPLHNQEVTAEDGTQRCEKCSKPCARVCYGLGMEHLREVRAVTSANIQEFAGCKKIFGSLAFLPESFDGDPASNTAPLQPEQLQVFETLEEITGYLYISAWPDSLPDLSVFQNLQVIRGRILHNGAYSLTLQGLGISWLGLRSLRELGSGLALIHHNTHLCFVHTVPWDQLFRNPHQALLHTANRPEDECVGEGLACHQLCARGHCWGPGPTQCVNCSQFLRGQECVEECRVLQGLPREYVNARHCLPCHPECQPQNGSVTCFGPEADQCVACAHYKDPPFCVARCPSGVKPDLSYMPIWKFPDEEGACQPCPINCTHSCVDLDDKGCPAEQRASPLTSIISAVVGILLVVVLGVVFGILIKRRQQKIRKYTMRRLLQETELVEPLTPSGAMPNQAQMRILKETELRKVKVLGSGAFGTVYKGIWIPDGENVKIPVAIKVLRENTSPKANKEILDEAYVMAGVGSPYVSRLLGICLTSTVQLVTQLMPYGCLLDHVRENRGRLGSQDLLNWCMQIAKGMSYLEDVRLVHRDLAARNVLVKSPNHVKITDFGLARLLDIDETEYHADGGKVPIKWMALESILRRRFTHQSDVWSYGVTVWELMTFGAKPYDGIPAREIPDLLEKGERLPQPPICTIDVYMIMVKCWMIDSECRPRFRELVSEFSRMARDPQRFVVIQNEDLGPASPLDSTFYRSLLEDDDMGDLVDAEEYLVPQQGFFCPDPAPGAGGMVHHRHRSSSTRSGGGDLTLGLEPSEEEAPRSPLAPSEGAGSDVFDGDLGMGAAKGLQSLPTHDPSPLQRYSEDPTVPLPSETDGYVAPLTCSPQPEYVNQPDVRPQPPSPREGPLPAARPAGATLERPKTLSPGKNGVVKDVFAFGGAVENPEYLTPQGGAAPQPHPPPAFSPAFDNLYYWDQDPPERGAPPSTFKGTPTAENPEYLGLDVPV

| SMILES | viability [1] [%] | Her2 level [2] | viability [3] | viability [4] | viability [5] | differential viability (reversal) ([6]; H69AR cells + 2 uM doxorubicin) | viability [6, 9] [%] | viability [6, 10] [%] | inhibition [7] | inhibition [8] |
| --- | --- | --- | --- | --- | --- | --- | --- | --- | --- | --- |
| COC(=O)c1sc2ccccc2c1NC(=O)c1cccs1 | 97.5 | 99.5% (inactive) | 97.5% (inactive) | 82.1% (inactive) | 82.1% (inactive) | -17.2% (inactive) | 99.3 | 82.1 | -2.08% (inactive) | -5.87% (inactive) |
| COc1cccc(-c2noc(C3CCCN(C(=O)Cc4ccccc4)C3)n2)c1 (stereo not given) | 95 | 94% (inactive) | 95% (inactive) | 104% (inactive) | 85% (inactive) | -2.34% (inactive) | 87.3 | 85 | -0.65% (inactive) | -3.97% (inactive) |
| CCOc1ccc(Cl)cc1S(=O)(=O)N1CCCC1 | 100 | 94.5% (inactive) | 100% (inactive) | 101% (inactive) | 88.8% (inactive) | -5.74% (inactive) | 94.5 | 88.8 | -4.34% (inactive) | -1.11% (inactive) |
| CCSc1oc(-c2cccs2)nc1S(=O)(=O)c1ccccc1 | 93.5 | 104% (inactive) | 93.5% (inactive) | 59.9% (inactive) | 82% (inactive) | 5.72% (inactive) | 76.3 | 82 | -5.33% (inactive) | 1.83% (inactive) |
| Cc1cc2cc(CN(CCCN3CCOCC3)C(=O)NC3CCCCC3)c(=O)[nH]c2cc1C | 73.5 | 83% (inactive) | 73.5% (inactive) | 70.2% (inactive) | 82.8% (inactive) | 6.29% (inactive) | 76.5 | 82.8 | -5.07% (inactive) | -2.26% (inactive) |
| Cc1cc(C)n2nc(C(=O)NCc3ccco3)nc2n1 | 101 | 90% (inactive) | 101% (inactive) | 91.4% (inactive) | 99% (inactive) | 4.53% (inactive) | 94.5 | 99 | -0.26% (inactive) | -5.32% (inactive) |
| O=C(OCc1cc2ccccc2[nH]c1=O)c1ccco1 | 106 | 114% (inactive) | 106% (inactive) | 95.9% (inactive) | 100% (inactive) | 6.74% (inactive) | 93.3 | 100 | -1.43% (inactive) | -6.67% (inactive) |
| O=C(CCN1CCOCC1)Nc1cccc(Br)c1 | 100 | 86% (inactive) | 100% (inactive) | 78.9% (inactive) | 92.9% (inactive) | 7.72% (inactive) | 85.2 | 92.9 | -5.47% (inactive) | -6.56% (inactive) |
